A short description of data set [1]: Antagonist activity at acetylcholine receptor (unknown origin). More on the design: species or system Homo sapiens.
The test system of data set [2] is Mus musculus. Nature of the data set: Neurotoxicity in ip dosed albino CD-1 mouse assessed as time to peak central activity by rotarod test. The class given is toxicity, organism-based. To be noted: in vivo. In a few lines: (§1)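 Male CD-1 mice (20-25 g), groups of 6-12, given ip doses in aqueous solution (1.0 mL/100 g). Neurotoxicity = failure to stay 1 min on a rod turning at 6 rpm. Time of peak central activity found. TD50 and 95% limits by Litchfield-Wilcoxon from at least three points in the 10-90% range.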

For data set [3], the system named is Mus musculus. Nature of the data set: Toxicity in albino CD-1 mouse assessed as clonic-like seizure activity at >/= 2.68 mmol/kg, ip. The class given is organism-based. To be noted: in vivo.
Data set [4] concerns Mus musculus. Nature of the data set: Toxicity in albino CD-1 mouse assessed as loss of righting reflex at >/= 2.68 mmol/kg, ip. The class given is organism-based. Particulars: in vivo.
Data set [5] relates to Mus musculus. In words: Anti-parkinsonian activity in ip dosed albino CD-1 mouse assessed as inhibition of oxotremorine-induced tremor at 0.25 to 1 time TD50 administered 30 mins prior challenge. The class given is functional, organism-based. In short, it runs like this:
(§2)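 Male CD-1 mice (20-25 g), groups of five, given test compound ip (aqueous, 1.0 mL/100 g) or saline 30 min before oxotremorine 1 mg/kg ip. Tremor intensity scored 0 absent, 1 mild, 2 moderate, 3 severe, summed over five animals; diarrhea and salivation also observed.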

Data set [6] is described as follows: Protective index, ratio of TD50 for neurotoxicity to ED50 for anticonvulsant activity in ip dosed albino CD-1 mouse. The class given is toxicity, organism-based. To be noted: in vivo, read-out: Ratio TD50/ED50. In short, it runs like this:
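Groups of 6-12 male CD-1 mice dosed ip across a range giving at least three points at 10-90% MES protection or rotarod neurotoxicity. ED50 and TD50 by Litchfield-Wilcoxon; PI = TD50/ED50, not calculated when protection is below 50%.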

Data set [7] can be described thus: Neurotoxicity in ip dosed albino CD-1 mouse by rotarod test. Particulars: in vivo. It counts as toxicity, organism-based. In short, it runs like this:
as §1

For data set [8], the system named is Mus musculus. In words: Toxicity in albino CD-1 mouse assessed as mortality at >/= 2.68 mmol/kg, ip. It counts as organism-based. To be noted: in vivo.
Data set [9] deals with Mus musculus. In words: Anticonvulsant activity in ip dosed albino CD-1 mouse assessed as threshold ratio for pentylenetetrazole-induced tonic-clonic seizures at 0.5 time TD50 measured at time of peak effect relative to saline-treated control. It counts as functional. In a few lines: (§3)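 Male CD-1 mice (20-25 g) given saline or 0.5 TD50 test compound ip. At time of peak activity, pentylenetetrazole (0.5%) infused iv at 0.51 mL/min until minimal (clonic) or maximal (tonic-clonic) seizure. Threshold ratio = mean mg/kg pentylenetetrazole in treated mice ÷ mg/kg in saline mice, with 95% confidence intervals.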

Data set [10] deals with Mus musculus. In words: Anti-parkinsonian activity in ip dosed albino CD-1 mouse assessed as inhibition of oxotremorine-induced diarrhea at 0.25 to 1 time TD50 administered 30 mins prior challenge. The class given is functional, organism-based. In a few lines:
as §2

In data set [11] the test system is Mus musculus. In words: Anticonvulsant activity in ip dosed albino CD-1 mouse assessed as protection from maximal electroshock-induced seizures measured at time of peak effect. The class given is functional. Particulars: CD-1, ip. In short, it runs like this: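 Male CD-1 mice (20-25 g) dosed ip in aqueous solution (1.0 mL/100 g). At time of peak rotarod activity, MES given by corneal electrodes (50-mA ac, 0.2 s). End point: abolition of hindlimb-extensor component.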

In data set [12] the test system is Mus musculus. In words: Toxicity in albino CD-1 mouse assessed as sedation at >/= 2.68 mmol/kg, ip. The class given is organism-based. Particulars: in vivo.
Data set [13] has as its system Mus musculus. In words: Anticonvulsant activity in ip dosed albino CD-1 mouse assessed as threshold ratio for pentylenetetrazole-induced clonic seizures at 0.5 time TD50 measured at time of peak effect relative to saline-treated control. It counts as functional. In short, it runs like this:
as §3

The subject of data set [14] is Mus musculus. In words: Anti-parkinsonian activity in ip dosed albino CD-1 mouse assessed as inhibition of oxotremorine-induced salivation at 0.25 to 1 time TD50 administered 30 mins prior challenge. It counts as functional, organism-based. In a few lines:
as §2

Data set [15] deals with Mus musculus. In words: Toxicity in albino CD-1 mouse assessed as increased excitability to touch at >/= 6.1 mmol/kg, ip. Particulars: in vivo. The class given is organism-based.
Data set [16] relates to Mus musculus. Nature of the data set: Toxicity in albino CD-1 mouse assessed as loss of righting reflex at >/= 6.1 mmol/kg, ip. To be noted: in vivo. The class given is organism-based.
In data set [17] the test system is Mus musculus. Nature of the data set: Toxicity in albino CD-1 mouse assessed as twitching at >/= 6.1 mmol/kg, ip. It counts as organism-based. Particulars: in vivo.
The test system of data set [18] is Mus musculus. In words: Toxicity in albino CD-1 mouse assessed as occasional clonic seizure-like movements at >/= 6.1 mmol/kg, ip. It counts as organism-based. To be noted: in vivo.
The subject of data set [19] is Mus musculus. Nature of the data set: Toxicity in albino CD-1 mouse assessed as behavioral effect at 2.81 mmol/kg, ip. It counts as organism-based. To be noted: in vivo.
Data set [20] deals with Mus musculus. In words: Anti-parkinsonian activity in ip dosed albino CD-1 mouse assessed as inhibition of oxotremorine-induced tremor administered 30 mins prior challenge. It counts as functional, organism-based. In a few lines: as §2

Molecules are shown by their SMILES. Calls of active or inactive are those of the source.

As to `CCN[C@@H]1CCN(c2ccccc2)C1`, the pA2 in [1] was determined as 3.5.
For the compound `CC1(C)Oc2ccc(N3C(=O)C[C@H](N)C3=O)cc2O1.Cl`, in the data set with Mus musculus [2], the Time came to 30 min. Also, the Activity result in the data set with Mus musculus [3], in the data set with Mus musculus [4], with Mus musculus [8] and with Mus musculus [12] was “Toxic” each time. Besides, the outcome in the data set on Mus musculus [5] was Active. For the same compound, the selectivity ratio in data set [6] turned out to be 1.45. The TD50 in [7] turned out to be 1220 µmol/kg. In addition, the Ratio with Mus musculus [9] is on record as 1.34; with Mus musculus [13], 1.36. The result with Mus musculus [10] and in the data set with Mus musculus [14] was inactive. Moreover, in the data set with Mus musculus [11], the ED50 turned out to be 840 µmol/kg.
With `CC(=O)N[C@@H]1CC(=O)N(Cc2ccccc2)C1=O`, in the data set with Mus musculus [2], the Time came to 30 min. Also, the Activity entry in the data set on Mus musculus [15], in the data set on Mus musculus [16], with Mus musculus [17] and in the data set on Mus musculus [18] was “Toxic” throughout. Moreover, the selectivity ratio in data set [6] was found to be 3.25. This compound also yielded a TD50 in data set [7] of 4760 µmol/kg. Further, the Ratio in the data set on Mus musculus [9] is recorded as 0.85; in the data set on Mus musculus [13] it was 1.36. Further, the ED50 in the data set with Mus musculus [11] stood at 1460 µmol/kg.
With `Cl.N[C@@H]1CC(=O)N(c2ccc3c(c2)OCO3)C1=O`, the Time with Mus musculus [2] was 45 min. In the data set on Mus musculus [5], the outcome was inactive. Further, the TD50 in [7] stood at 3330 µmol/kg. For the same compound, the Ratio with Mus musculus [9] was found to be 0.75; with Mus musculus [13], 1.03. Moreover, the result in the data set on Mus musculus [10] and in the data set on Mus musculus [14] was Active. Further, the ED50 in the data set on Mus musculus [11] amounted to 3330 µmol/kg.
For `O=C1N=C([O-])NC1(c1ccccc1)c1ccccc1.[Na+]` [PHENYTOIN SODIUM], the Time in the data set with Mus musculus [2] is 45 min. For the same compound, in data set [6], the selectivity ratio was 10. The compound further had a TD50 in [7] of 220 µmol/kg. In addition, the Ratio amounted to 2.08 with Mus musculus [9] and 1.07 with Mus musculus [13]. In addition, in the data set with Mus musculus [11], the ED50 worked out at 22 µmol/kg.
Turning to `CN1C(=O)OC(C)(C)C1=O` [TRIMETHADIONE], in the data set on Mus musculus [2], the Time was found to be 5 min. The selectivity ratio in data set [6] is 1.07. The compound also returned a TD50 in data set [7] of 3980 µmol/kg. The Ratio in the data set with Mus musculus [9] was found to be 2.25; with Mus musculus [13] it was 2.05. Moreover, in the data set on Mus musculus [11], the ED50 stood at 3720 µmol/kg.
Turning to `CCC1(C)CC(=O)NC1=O` (stereo not given) [ETHOSUXIMIDE], the Time in the data set on Mus musculus [2] stood at 5 min. The compound further returned a TD50 in [7] of 2320 µmol/kg. For the same compound, the Ratio is given as 1.71 in the data set on Mus musculus [9] and 1.34 in the data set with Mus musculus [13]. Besides, in the data set with Mus musculus [11], the ED50 was 2320 µmol/kg.
With `CC(=O)N[C@H]1CC(=O)N(Cc2ccccc2)C1=O`, the Time in the data set on Mus musculus [2] was determined as 30 min. In addition, the Activity entry in the data set with Mus musculus [15], with Mus musculus [16], in the data set with Mus musculus [17] and in the data set on Mus musculus [18] was “Toxic” each time. Also, in [6], the selectivity ratio was 4.41. In data set [7], this compound gave a TD50 of 5280 µmol/kg. The Ratio with Mus musculus [9] is on record as 1.11; in the data set on Mus musculus [13], 1.06. Further, the ED50 in the data set with Mus musculus [11] worked out at 1200 µmol/kg.
`Cl.N[C@H]1CC(=O)N(c2ccc3c(c2)OCO3)C1=O`: the Time with Mus musculus [2] worked out at 45 min. The result in the data set on Mus musculus [5] was inactive. In [7], the TD50 is 5040 µmol/kg. Moreover, the Ratio in the data set with Mus musculus [9] was found to be 0.92; in the data set with Mus musculus [13], 1.08. Also, the result in the data set with Mus musculus [10] and with Mus musculus [14] was Active. The ED50 in the data set on Mus musculus [11] came out at 5040 µmol/kg.
For `Cl.N[C@@H]1CC(=O)N(Cc2ccc3c(c2)OCO3)C1=O`, the Time with Mus musculus [2] is recorded as 15 min. For the same compound, in [6], the selectivity ratio came to 2.54. The Activity result in the data set with Mus musculus [19] was “Non-toxic”. In [7], this compound yielded a TD50 of 1830 µmol/kg. Also, the results for the Ratio with Mus musculus [9] and with Mus musculus [13] were 1.18 and 1.61, respectively. For the same compound, the ED50 in the data set with Mus musculus [11] amounted to 720 µmol/kg.
For `CC1(C)Oc2ccc(N3C(=O)C[C@@H](N)C3=O)cc2O1.Cl`, the Time with Mus musculus [2] turned out to be 15 min. Also, the Activity result with Mus musculus [3] was “Toxic”; in the data set with Mus musculus [4], “Toxic”; in the data set with Mus musculus [8], “Toxic”; with Mus musculus [20] it was “Dose-dependent effect”; in the data set with Mus musculus [12], “Toxic”. Also, in the data set with Mus musculus [5], the result was Active. In [6], the selectivity ratio stood at 1.68. Besides, the TD50 in data set [7] turned out to be 960 µmol/kg. The Ratio was found to be 1.66 with Mus musculus [9] and 1.28 in the data set on Mus musculus [13]. Besides, the outcome in the data set on Mus musculus [10] and in the data set with Mus musculus [14] was inactive. In addition, the ED50 in the data set on Mus musculus [11] turned out to be 570 µmol/kg.
`Cl.N[C@H]1CC(=O)N(Cc2ccc3c(c2)OCO3)C1=O`: the Time in the data set with Mus musculus [2] amounted to 15 min. The selectivity ratio in [6] stood at 2.85. Also, the Activity entry with Mus musculus [19] is “Non-toxic”. Moreover, in data set [7], the TD50 is 2000 µmol/kg. Besides, the Ratio in the data set with Mus musculus [9] was found to be 1.09; in the data set on Mus musculus [13], 1.54. Moreover, in the data set on Mus musculus [11], the ED50 was 700 µmol/kg.

As a reminder, the pA2 is a measure of antagonist potency on a negative log scale. In general, TD50 refers to the 50% point of the dose-response relation for the toxic effect studied. A low value points to harm at a small dose. One may read the ED50 as the midpoint of the dose-response relation.
